Results reported in ChEMBL document CHEMBL2311452 (J Med Chem, 2013).

Key:
Neuraminidase [1] = target: T1, Neuraminidase (Influenza A virus, UniProt B4URF0); assay: Inhibition of influenza A virus (A/Guangdong/376/2001(H1N1)) neuraminidase infected in chick embryo using MUNANA as substrate after 1 hr by spectrophotometric analysis
Neuraminidase [2] = target: T1, Neuraminidase; assay: Inhibition of Influenza A virus (A/Sydney/5/1997(H3N2)) neuraminidase infected in chick embryo using MUNANA as substrate after 1 hr by spectrophotometric analysis
Neuraminidase [3] = target: T1, Neuraminidase; assay: Inhibition of Influenza A virus (A/Indonesia/5/2005(H5N1)) neuraminidase infected in chick embryo using MUNANA as substrate after 1 hr by spectrophotometric analysis
[4] = Cmax in Sprague-Dawley rat at 2 mg/kg, iv; type: ADME, organism-based; parameters: dose 2 mg/kg, route intravenous; conditions: in vivo
Method in brief: (§1)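 Male Sprague-Dawley rats (~250 g), three per group, given a single 2 mg/kg intravenous dose. Blood samples were drawn via the retrobulbar vein at 0, 5, 15 and 30 min and at 1, 2, 5, 8 and 24 h. Plasma levels were quantified by LC/MS/MS, and parameters were derived by noncompartmental analysis of mean plasma concentrations.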

[5] = AUC (0 to 8 hrs) in Sprague-Dawley rat at 2 mg/kg, iv; type: ADME, organism-based; parameters: time < 8 hr, dose 2 mg/kg, route intravenous; conditions: plasma
Method in brief: (§2)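 Male Sprague-Dawley rats (~250 g), three per group. One group received 10 mg/kg orally and the other 2 mg/kg intravenously. Blood was drawn from the retrobulbar vein at 0, 5, 15 and 30 min and at 1, 2, 5, 8 and 24 h. Plasma levels were measured by LC/MS/MS, and parameters were calculated by noncompartmental analysis of mean plasma concentrations.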

[6] = Tmax in Sprague-Dawley rat at 10 mg/kg, po; type: ADME, organism-based; parameters: dose 10 mg/kg, route oral; conditions: in vivo
Method in brief: (§3)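 Single 10 mg/kg oral dose given to male Sprague-Dawley rats (~250 g), three per group. Blood was sampled via the retrobulbar vein at 0, 5, 15 and 30 min and at 1, 2, 5, 8 and 24 h. Plasma concentrations were measured by LC/MS/MS, and parameters came from noncompartmental analysis of mean plasma concentrations.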

[7] = Mean residence time in Sprague-Dawley rat at 10 mg/kg, po; type: ADME, organism-based; parameters: dose 10 mg/kg, route oral; conditions: in vivo; method in brief: as §3
[8] = Volume of distribution at steady state in Sprague-Dawley rat at 2 mg/kg, iv; type: ADME, organism-based; parameters: dose 2 mg/kg, route intravenous; conditions: in vivo, read-out: Vdss; method in brief: as §1
[9] = Cmax in Sprague-Dawley rat at 10 mg/kg, po; type: ADME, organism-based; parameters: dose 10 mg/kg, route oral; conditions: in vivo; method in brief: as §3
[10] = Terminal half life in Sprague-Dawley rat at 10 mg/kg, po; type: ADME, organism-based; parameters: dose 10 mg/kg, route oral; conditions: in vivo, read-out: beta t1/2 (converted)
Method in brief: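 Single 10 mg/kg oral dose given to male Sprague-Dawley rats (~250 g), three per group. Plasma concentrations were measured by LC/MS/MS, and parameters came from noncompartmental analysis of mean plasma concentrations.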

[11] = AUC (0 to 8 hrs) in Sprague-Dawley rat at 10 mg/kg, po; type: ADME, organism-based; parameters: time < 8 hr, dose 10 mg/kg, route oral; conditions: plasma; method in brief: as §2
[12] = Terminal half life in Sprague-Dawley rat at 2 mg/kg, iv; type: ADME, organism-based; parameters: dose 2 mg/kg, route intravenous; conditions: in vivo, read-out: beta t1/2 (converted); method in brief: as §1
[13] = Clearance in Sprague-Dawley rat at 2 mg/kg, iv; type: ADME, organism-based; parameters: dose 2 mg/kg, route intravenous; conditions: in vivo; method in brief: as §1
[14] = Mean residence time in Sprague-Dawley rat at 2 mg/kg, iv; type: ADME, organism-based; parameters: dose 2 mg/kg, route intravenous; conditions: in vivo; method in brief: as §1
[15] = Oral bioavailability in Sprague-Dawley rat at 10 mg/kg; type: ADME, organism-based; conditions: in vivo; method in brief: as §3
[16] = Volume of distribution at steady state in Sprague-Dawley rat at 10 mg/kg, iv; type: ADME, organism-based; parameters: dose 10 mg/kg, route intravenous; conditions: in vivo, read-out: Vdss
[17] = Terminal half life in Sprague-Dawley rat at 10 mg/kg, iv; type: ADME, organism-based; parameters: dose 10 mg/kg, route intravenous; conditions: in vivo, read-out: beta t1/2 (converted)
[18] = Clearance in Sprague-Dawley rat at 10 mg/kg, iv; type: ADME, organism-based; parameters: dose 10 mg/kg, route intravenous; conditions: in vivo
[19] = target: Neuraminidase (Influenza A virus) (UniProt B4URF0); assay: Inhibition of influenza A virus (A/Guangdong/376/2001(H1N1)) neuraminidase infected in chick embryo using MUNANA as substrate at 1 uM after 1 hr by spectrophotometric analysis
Neuraminidase [20] = target: T1, Neuraminidase; assay: Inhibition of Influenza A virus […]/78(H1N1) neuraminidase
Neuraminidase [21] = target: T1, Neuraminidase; assay: Inhibition of Influenza A virus Mississippi/1/85(H3N2) neuraminidase
Neuraminidase [22] = target: T1, Neuraminidase; assay: Inhibition of Influenza A virus H5N1 neuraminidase

T1 sequence (B4URF0 whole entry): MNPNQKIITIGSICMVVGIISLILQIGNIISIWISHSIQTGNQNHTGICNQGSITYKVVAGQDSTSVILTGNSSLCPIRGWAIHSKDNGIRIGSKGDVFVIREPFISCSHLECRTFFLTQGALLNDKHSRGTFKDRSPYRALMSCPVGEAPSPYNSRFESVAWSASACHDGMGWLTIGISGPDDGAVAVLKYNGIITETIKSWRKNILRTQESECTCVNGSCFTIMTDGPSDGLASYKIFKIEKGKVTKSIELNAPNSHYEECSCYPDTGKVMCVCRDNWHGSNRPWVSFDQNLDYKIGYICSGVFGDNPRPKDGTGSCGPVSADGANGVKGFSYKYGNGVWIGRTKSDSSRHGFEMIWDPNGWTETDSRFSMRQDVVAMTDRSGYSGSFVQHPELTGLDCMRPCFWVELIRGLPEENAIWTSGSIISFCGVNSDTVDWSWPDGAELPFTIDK
Neuraminidase (Influenza A virus), sequence (B4URF0 as listed by the source): as the sequence (B4URF0 whole entry) above

Row | Compound | IC50 (Neuraminidase [1]) [µM] | IC50 (Neuraminidase [2]) [µM] | IC50 (Neuraminidase [3]) [µM] | also measured
1 | CC(=O)N[C@H]1[C@H]([C@H](O)[C@H](O)CO)OC(C(=O)N2CCOCC2)=C[C@@H]1O | 98.9 | 52.9 | 66.7 | 
2 | CC(=O)N[C@H]1[C@H]([C@H](O)[C@H](O)CO)OC(C(=O)N[C@H](C(=O)O)C(C)C)=C[C@@H]1N | 2.25 | 5.15 | 4.3 | 
3 | CC(=O)N[C@H]1[C@H]([C@H](O)[C@H](O)CO)OC(C(=O)N[C@@H](C)C(=O)O)=C[C@@H]1NC(=N)N | 0.1 | 0.41 | 0.063 | 
4 | CC(=O)N[C@H]1[C@H]([C@H](O)[C@H](O)CO)OC(C(=O)NCc2cccc(F)c2)=C[C@@H]1NC(=N)N | 0.09 | 0.013 | 0.001 | Cmax [4]: 8800 ng/mL; AUC(0-t) at 8 h [5]: 5380 ng·h/mL; Tmax [6]: 1 h; MRT [7]: 6.29 h; Vd [8]: 0.23 L/kg; Cmax [9]: 260 nM; half-life [10]: 2.96 h; AUC(0-t) at 8 h [11]: 378 ng·h/mL; half-life [12]: 0.69 h; clearance [13]: 5.83 mL/min/kg; MRT [14]: 0.65 h; bioavailability [15]: 1.41%
5 | CC(=O)N[C@H]1[C@H]([C@H](O)[C@H](O)CO)OC(C(=O)NCc2ccccc2F)=C[C@@H]1NC(=N)N | 0.24 | 0.89 | 0.26 | 
6 | CCOC(=O)C1=C[C@@H](OC(CC)CC)[C@H](NC(C)=O)[C@@H](N)C1.O=P(O)(O)O [OSELTAMIVIR PHOSPHATE] |  |  |  | Tmax [6]: 4 h; Vd [16]: 1.3 L/kg; Cmax [9]: 30 ng/mL; half-life [10]: 10.6 h; half-life [17]: 1.6 h; clearance [18]: 25 mL/min/kg; bioavailability [15]: 4.3%
7 | CC(=O)N[C@H]1[C@H]([C@H](O)[C@H](O)CO)OC(C(=O)N[C@@H](CC(C)C)C(=O)O)=C[C@@H]1N | 159 | 647 | 669 | 
8 | CC(=O)N[C@H]1[C@H]([C@H](O)[C@H](O)CO)OC(C(=O)N[C@H](C(=O)O)c2ccccc2)=C[C@@H]1O | 60.5 | 60 | 74.4 | 
9 | CC(=O)N[C@H]1[C@H]([C@H](O)[C@H](O)CO)OC(C(=O)N[C@@H](CCC(=O)O)C(=O)O)=C[C@@H]1NC(=N)N | 0.45 | 0.81 | 0.16 | 
10 | CC(=O)N[C@H]1[C@H]([C@H](O)[C@H](O)CO)OC(C(=O)N2CCC(C(=O)O)CC2)=C[C@@H]1N | 6.33 | 5.86 | 5.76 | 
11 | CC(=O)N[C@H]1[C@H]([C@H](O)[C@H](O)CO)OC(C(=O)NCc2ccc(C)cc2)=C[C@@H]1NC(=N)N | 0.26 | 0.85 | 0.28 | 
12 | CC(=O)N[C@H]1[C@H]([C@H](O)[C@H](O)CO)OC(C(=O)NCc2ccc(F)cc2)=C[C@@H]1NC(=N)N |  |  |  | inhibition [19]: 54.8%
13 | CC(=O)N[C@H]1[C@H]([C@H](O)[C@H](O)CO)OC(C(=O)N2CCC[C@@H](C(=O)O)C2)=C[C@@H]1N | 103 | 146 | 162 | 
14 | CC(=O)N[C@H]1[C@H]([C@H](O)[C@H](O)CO)OC(C(=O)O)=C[C@@H]1N=C(N)N [ZANAMIVIR] |  |  |  | Tmax [6]: 1.2 h; Vd [16]: 0.8 L/kg; Cmax [9]: 60 ng/mL; half-life [17]: 1.1 h; clearance [18]: 31.7 mL/min/kg
15 | COc1ccc(CNC(=O)C2=C[C@H](O)[C@@H](NC(C)=O)[C@H]([C@H](O)[C@H](O)CO)O2)cc1 | > 1000 | 858 | > 1000 | 
16 | CC(=O)N[C@H]1[C@H]([C@H](O)[C@H](O)CO)OC(C(=O)NCc2ccccc2)=C[C@@H]1O | 143 | 707 | 822 | 
17 | CC(=O)N[C@H]1[C@H]([C@H](O)[C@H](O)CO)OC(C(=O)N[C@@H](CC(C)C)C(=O)O)=C[C@@H]1NC(=N)N | 5.11 | 22.5 | 3.51 | 
18 | CC(=O)N[C@H]1[C@H]([C@H](O)[C@H](O)CO)OC(C(=O)N[C@@H](CC(C)C)C(=O)O)=C[C@@H]1O | > 1000 | 918 | > 1000 | 
19 | CC(=O)N[C@H]1[C@H]([C@H](O)[C@H](O)CO)OC(C(=O)N[C@H](C(=O)O)C(C)C)=C[C@@H]1NC(=N)N | 2.14 | 0.107 | 4.19 | 
20 | CC(=O)N[C@H]1[C@H]([C@H](O)[C@H](O)CO)OC(C(=O)N[C@H](C(=O)O)C(C)C)=C[C@@H]1O | > 1000 | 688 | 793 | 
21 | CC(=O)N[C@H]1[C@H]([C@H](O)[C@H](O)CO)OC(C(=O)NCCC(=O)O)=C[C@@H]1NC(=N)N | 0.36 | 0.5 | 0.07 | 
22 | CC(=O)N[C@H]1[C@H]([C@H](O)[C@H](O)CO)OC(C(=O)NCc2cccc(Cl)c2)=C[C@@H]1NC(=N)N |  |  |  | inhibition [19]: 51%
23 | CC(=O)N[C@H]1[C@H]([C@H](O)[C@H](O)CO)OC(C(=O)NCC(=O)O)=C[C@@H]1N | 13.9 | 16.7 | 8.67 | 
24 | CC(=O)N[C@H]1[C@H]([C@H](O)[C@H](O)CO)OC(C(=O)O)=C[C@@H]1O [NEU5AC2EN] |  |  |  | IC50 (Neuraminidase [20]): 240 µM; IC50 (Neuraminidase [21]): 52 µM; IC50 (Neuraminidase [22]): 0.012 µM
25 | CC[C@H](C)[C@H](NC(=O)C1=C[C@H](O)[C@@H](NC(C)=O)[C@H]([C@H](O)[C@H](O)CO)O1)C(=O)O | > 1000 | 790 | 939 | 
